Bioassay records deposited in PubChem BioAssay by several laboratories.
TDP2 inh – TDP2 (human) inhibition, absorbance primary screen; hit rate 0.34% among 370,000; AID 720702; recombinant TDP2, T5PNP hydrolysis, p-nitrophenol absorbance 415 nm; inhibition, % at 12.8 µM;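 active = inhibition above the mean of all tested compounds plus 3 SD, set per campaign, cut at about 25% in these data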;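 also: 0% = DMSO with enzyme and 100% = buffer with substrate but no TDP2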
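Assay system: Recombinant human TDP2 | Quantity: 120 nM TDP2 per well | Incubation: 2 h at 37 °C | Signal: Epi absorbance | Evaluation: Percent inhibition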
GSTO1 inh – GSTO1 inhibition, counter-screen for RBBP9 inhibitors | P78417 | recombinant GSTO1, activity-based probe fluorescence polarization | inhibition, % at 5.96 µM | hit rate 1.1% among 300,000;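 active = inhibition above the campaign mean inhibition plus 3 SD, cut at about 35% in these data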;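 also: 0% = GSTO1-1 with DMSO and 100% = wells lacking GSTO1-1 enzyme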
Target sequence (P78417 whole entry, looked up): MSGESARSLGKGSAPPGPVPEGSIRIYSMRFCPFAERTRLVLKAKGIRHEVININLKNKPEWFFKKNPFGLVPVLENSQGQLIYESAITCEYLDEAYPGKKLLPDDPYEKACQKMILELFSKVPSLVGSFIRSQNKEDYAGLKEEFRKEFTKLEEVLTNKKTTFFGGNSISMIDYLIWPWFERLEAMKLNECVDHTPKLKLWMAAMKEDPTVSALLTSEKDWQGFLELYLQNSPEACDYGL
PP1 counter – PP1-alpha (human) inhibition in PP5 counter-screen; purified PP1alpha, OMFP fluorescence; inhibition, % at 6.7 µM; hit rate 0.9% among 320,000; P62136;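 active = inhibition above the mean inhibition of all tested compounds plus 3 SD, computed separately for each screening campaign, cut at about 15% in these data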
PP5 inh – blocks human protein phosphatase 5 activity. P53041. purified PP5c, OMFP substrate fluorescence. inhibition, % at 6.7 µM. hit rate 0.18% among 320,000;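 active = inhibition above the campaign's mean inhibition across all tested compounds plus 3 SD, cut at about 9.5% in these data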;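 also: 0% = DMSO only and 100% = 100 µM cantharidin control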
Apaf-1 inh – human Apaf-1 inhibition | O14727 | reconstituted apoptosome caspase-3 activity, DEVD-Rh110 fluorescence | inhibition, % at 20 µM | hit rate 0.71% among 330,000 | AID 489030; active = inhibition of at least 40% at 20 µM;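 also: plate controls were DMSO wells for no effect and DEVD-CHO caspase inhibitor wells for full effect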
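System: reconstituted apoptosome with Apaf-1, cytochrome c, caspase-9, procaspase-3, dATP; Signal: Rh110 fluorescence intensity; Schedule: 30 min compound preincubation, 50 min activation, room temperature; Reagent: cytochrome c trigger plus (Z-DEVD)2-Rh110 caspase-3 substrate.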
Apaf-1 inh conf2 – Apaf-1 inhibition, single-dose confirmed. shares compounds with Apaf-1 inh. reconstituted apoptosome, caspase-3 DEVD-Rh110 fluorescence. inhibition, % at 20 µM. hit rate 25% among 1,800. AID 504614;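 active = mean inhibition of at least 40% at 20 µM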;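 also: plate controls were DMSO wells for no effect and DEVD-CHO caspase inhibitor control wells for full effect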
Rh110 quench – Rh110 signal interference in Apaf-1 inhibitor counter-screen; shares compounds with Apaf-1 inh; Rh110 fluorescence interference, quenched caspase reaction; activation (fluorescence interference), % at 20 µM; 1,800 tested, under 10 active;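 active = signal rise of 40% or more at 20 µM, treated as a fluorescence artifact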
Apaf1 inh interf – Apaf-1 inhibitor counter-screen fluorescence artifact; 460 tested, under 10 active; fluorescence interference counterscreen, Apaf-1 assay format; shares compounds with Apaf-1 inh; AID 588538; IC50, µM; call rule not given here
* hit, by the source's call; . = not tested or not shown. Shown are actives, neighbours in structure and some others; about 2.1% of the full set was active somewhere.

SMILES	TDP2 inh	GSTO1 inh	PP1 counter	PP5 inh	Apaf-1 inh	Apaf-1 inh conf2	Rh110 quench	others
COc1ccc(-n2nc(C(=O)NCC(=O)N3CCC(C)CC3)c3ccccc3c2=O)cc1	-16.8	4.6	0.2	1.4	15.2	.	.
CCC1Nc2ncnc(N3CCN(c4ccccc4)CC3)c2N(Cc2ccccc2)C1=O (centres undefined)	-0.8	.	.	.	60.3*	29.3	13.8
O=c1[nH]cc(N=Cc2cc([N+](=O)[O-])ccc2O)c(=O)[nH]1	.	17.5	-3.9	-1.0	2.1	.	.
COc1cc(/C=C2\C(=O)N(CCC#N)N=C2C)c(Br)cc1OC(C)C	22.7	36.0*	1.4	-1.5	78.5*	28.1	-0.2
CN(CC(=O)Nc1ccc(Cl)c(C(F)(F)F)c1)C(=O)CC1Sc2ccccc2NC1=O (centres undefined)	-8.0	-0.7	5.3	3.8	50.9*	46.6*	18.7	Apaf1 inh interf=>100
CC[C@H](C)[C@@H]1NC(=O)[C@H]([C@@H](C)CC)NC(=O)[C@@H](CC(C)C)NC(=O)[C@H](Cc2ccccc2)NC(=O)[C@H](Cc2ccccc2)NC(=O)[C@@H]2CCCN2C(=O)[C@@H]2CCCN2C(=O)[C@H](C(C)C)NC(=O)[C@H](CC(C)C)NC1=O	10.3	.	.	.	53.7*	18.6	9.5
Cc1nc(SC(C(N)=O)c2ccccc2)c(C#N)c(C)c1C (centres undefined)	5.8	3.8	-5.5	1.2	-8.4	.	.
COc1ccccc1OCCNC(=O)c1cccc(S(=O)(=O)N2CCN(Cc3ccccc3)CC2)c1	5.5	.	2.9	2.5	67.2*	49.4*	4.1	Apaf1 inh interf=>100
C(=N\Nc1nc2ccccc2[nH]1)/c1ccccn1	-0.8	.	.	.	.	.	.
C=CCn1c(SCC(=O)Nc2sccc2C(N)=O)nc2sc(CC)cc2c1=O	-6.7	7.8	3.0	2.9	42.1*	35.6	6.5
Cc1ccc(N2CCN(S(=O)(=O)c3c(C)nc4sccn4c3=O)CC2C)cc1 (centres undefined)	-8.1	.	.	.	.	.	.
O=C(NC1CCCCN(Cc2ccc(Cl)cc2)C1=O)c1cc(-c2ccccc2)no1 (centres undefined)	10.0	.	.	.	.	.	.
FC(F)(F)c1cc(CCN2CCNC[C@@H]2CC2CCCCC2)cc(C(F)(F)F)c1	-12.3	.	.	.	79.4*	40.9*	22.4	Apaf1 inh interf=>100
COc1cccc(-c2nnc(SC(C(=O)c3c[nH]c4ccccc34)c3ccccc3)n2C)c1 (centres undefined)	-5.1	3.9	4.3	6.9	42.9*	22.1	8.2
COc1ccc(-n2nc(C(=O)NCC(=O)NC3CCCC(C)C3C)c3ccccc3c2=O)c(OC)c1 (centres undefined)	-12.0	1.7	-0.6	0.9	55.1*	62.4*	2.8	Apaf1 inh interf=>100
FC(F)(F)c1cc(CCN2CCNC[C@@H]2c2ccccc2)cc(C(F)(F)F)c1	7.0	.	.	.	60.6*	16.7	8.5
Nc1ccc(Sc2ccccc2)nc1	-1.0	5.3	0.1	0.7	-9.7	.	.
CC[C@@H](C)[C@@H]1CN([C@@H](CN2CCC[C@H]2CN2C(N)=NC[C@H]2CC(C)C)C(C)C)C(=N)N1CCc1ccc(Cl)c(Cl)c1	-2.3	.	.	.	62.9*	22.5	14.3
C=C(O[C@H]1[C@H](O)CC=C(C(=O)O)[C@@H]1O)C(=O)O	-1.4	.	.	.	.	.	.
O=C(O)CN1C(=O)C2C3CC(C2C1=O)C1C(c2ccccc2)c2sc(=O)[nH]c2SC31 (centres undefined)	19.4	0.0	-1.2	2.0	-6.1	.	.
CCCCCCCCCn1c2c(c(=N)c3c1CCC3)CCCC2	.	.	.	.	51.1*	19.6	9.2
Cc1ccc(S(=O)(=O)N(C)C)cc1NC(=O)c1ccccc1SCC(=O)N1CCCC1	4.2	.	-2.9	0.3	41.5*	36.0	9.2
CCN(CC)CCN(C(=O)c1ccc(C(=O)c2ccccc2)cc1)c1nc2ccc(OC)cc2s1	9.0	5.8	-0.9	1.0	44.5*	14.9	-5.2
O=C1c2ccccc2C(=O)N1CC(=O)N1c2ccccc2CCc2ccccc21	7.1	6.2	3.0	-0.2	-8.1	.	.
CCCCCCCCN1C(=O)[C@@H](CC(=O)N2CCCCC2)C[C@@]2(C(=O)OC)C1=C[C@H](COCc1ccccc1)O[C@@H]2C	-4.0	.	.	.	.	.	.
CC(C)C[C@H]1COc2cc(Br)ccc2S(=O)(=O)N1Cc1cn(Cc2ccc(Br)cc2)nn1	-4.6	.	.	.	.	.	.
